ChEMBL document CHEMBL1151957, “Design and synthesis of novel C14-hydroxyl substituted triptolide derivatives as potential selective antitumor agents” (J Med Chem, 2009)
Active and inactive are the calls of the source. No cut-off for these calls is given here.

Legend:
PC-3 [1] = experiment: Antitumor activity against human PC3 cells xenografted in BALB/cA nu/nu mouse assessed as tumor growth inhibition at 4 mg/kg, po measured on day 21 postinfection; format: functional, organism-based; set-up: dose 4 mg/kg
Summary of the method: (§1)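 Nude BALB/cA nu/nu mice, 4-5 weeks old, received 1 mm³ tumor fragments implanted sc into the right flank by trocar. At 100-200 mm³ they were randomized, six per group, and dosed po daily in vehicle; controls got vehicle alone. Calipers twice weekly; V = length×width²/2; RTV = Vt/V0; T/C (%) = mean RTV treated / mean RTV control ×100. Student t test.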

[2] = Cytotoxicity against human Rh30 cells after 72 hrs by […]; format: functional, cell-based; settings: SJRH30, 72 h
Summary of the method: (§2)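 Cells grown at 37 °C in 5% CO2 in RPMI 1640 with 10% heat-inactivated FBS, glutamine, antibiotics and HEPES; MCF-7 medium also had sodium pyruvate and insulin. Cells in 96-well plates were treated in triplicate with graded concentrations for 72 h at 37 °C. Read-out was MTT for leukemia lines and SRB for solid-tumor lines. IC50 was set relative to control by the logit method, as mean ± SD of three independent experiments.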

SGC-7901 [3] = experiment: Cytotoxicity against human SGC7901 cells after 72 hrs by SRB assay; settings: SGC-7901, 72 h
K562 [4] = experiment: Cytotoxicity against human K562 cells after 72 hrs by MTT assay; format: functional, cell-based; settings: K562, 72 h; summary of the method: as §2
MDA-MB-468 [5] = experiment: Cytotoxicity against human MDA-MB-468 cells by SRB assay; format: functional, cell-based
Summary of the method: (§3)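 Cells grown in RPMI 1640 with 10% heat-inactivated FBS, 2 mmol/L glutamine, 10 mmol/L HEPES pH 7.4, 5% CO2, 37 °C; MCF-7/ADR also given 1 mmol/L pyruvate and 0.01 mg/mL insulin. Treated in triplicate with graded concentrations for 72 h at 37 °C, read by SRB. IC50 (50% growth inhibition vs control) by logit method; three independent experiments.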

KB [6] = experiment: Cytotoxicity against human KB cells after 72 hrs […]; format: functional, cell-based; summary of the method: as §2
[7] = Cytotoxicity against multidrug-resistant human MCF7/ADR cells by SRB assay; format: functional, cell-based; settings: NCI/ADR-RES; summary of the method: as §3
HCT-116 = experiment: Cytotoxicity against human HCT116 cells after 72 hrs […]; format: functional, cell-based; settings: HCT-116, 72 h; summary of the method: as §2
SMMC-7721 [8] = experiment: Cytotoxicity against human SMMC7721 cells after 72 hrs […]; format: functional, cell-based; settings: SMMC-7721, 72 h; summary of the method: as §2
SK-OV-3 [9] = experiment: Antitumor activity against human SKOV3 cells xenografted in BALB/cA nu/nu mouse assessed as tumor growth inhibition at 2 mg/kg, po measured on day 21 postinfection; format: functional; set-up: scale not given: the % may be the effect or the level left; summary of the method: as §1
Bel-7402 = experiment: Cytotoxicity against human Bel7402 cells after 72 hrs by […]; format: functional, cell-based; settings: Bel-7402, 72 h; summary of the method: as §2
[10] = Cytotoxicity against human 786-O cells after 72 hrs […]; format: functional, cell-based; settings: 786-0, 72 h; summary of the method: as §2
HeLa = experiment: Cytotoxicity against human HeLa cells after 72 hrs […]; format: functional, cell-based; summary of the method: as §2
SK-OV-3 [11] = experiment: Antitumor activity against human SKOV3 cells xenografted in BALB/cA nu/nu mouse assessed as tumor growth inhibition at 1 mg/kg, po relative to control; format: functional; summary of the method: as §1
SMMC-7721 [12] = experiment: Antitumor activity against human SMMC7721 cells xenografted in BALB/cA nu/nu mouse assessed as tumor growth inhibition at 1 to 4 mg/kg, po; format: functional, organism-based; summary of the method: as §1
Mus musculus [13] = experiment: Toxicity in BALB/cA nu/nu mouse assessed as mortality at 1 to 4 mg/kg, po; format: organism-based; set-up: dose 1-4 mg/kg, route oral; settings: in vivo
Summary of the method: (§4)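 Female-unspecified BALB/cA nu/nu mice, 4-5 weeks old, carried sc 1 mm³ tumor fragments in the right flank. At 100-200 mm³, mice were randomized six per group and given compound po daily in vehicle, with vehicle-only controls, over about 21 days. Endpoints were deaths, systemic toxicity, body weight, and gross anatomy of liver and kidney.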

SK-OV-3 [14] = experiment: Antitumor activity against human SKOV3 cells xenografted in BALB/cA nu/nu mouse assessed as tumor growth inhibition at 4 mg/kg, po measured on day 21 postinfection; format: functional; set-up: scale not given: the % may be the effect or the level left; summary of the method: as §1
Mus musculus [15] = experiment: Toxicity in BALB/cA nu/nu mouse assessed as change in body weight at 1 to 4 mg/kg, po; format: organism-based; set-up: dose 1-4 mg/kg, route oral; settings: in vivo; summary of the method: as §4
[16] = Cytotoxicity against multidrug-resistant human K562/A02 cells by MTT assay
MCF7 [17] = experiment: Cytotoxicity against human MCF7 cells after 72 hrs […]; format: functional, cell-based; settings: MCF7, 72 h; summary of the method: as §2
MDA-MB-231 = experiment: Cytotoxicity against human MDA-MB-231 cells after 72 hrs […]; format: functional, cell-based; settings: MDA-MB-231, 72 h; summary of the method: as §2
MCF7 [18] = experiment: Resistant factor, ratio of IC50 for multidrug-resistant human MCF7/ADR cells to IC50 for human MCF7 cells; format: functional
Summary of the method: (§5)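 Resistance factor is the IC50 in the MDR line divided by the IC50 in its parental line. Both come from 72 h growth-inhibition assays: MTT for the leukemia pair, SRB for the solid-tumor pairs.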

SGC-7901 [19] = experiment: Antitumor activity against human SGC7901 cells xenografted in BALB/cA nu/nu mouse assessed as tumor growth inhibition at 4 mg/kg, po; format: functional; set-up: scale not given: the % may be the effect or the level left; summary of the method: as §1
PC-3 [20] = experiment: Cytotoxicity against human PC3 cells after 72 hrs by […]; format: functional, cell-based; settings: PC-3, 72 h; summary of the method: as §2
MKN-28 = experiment: Cytotoxicity against human MKN28 cells after 72 hrs […]; format: functional, cell-based; settings: MKN-28, 72 h; summary of the method: as §2
U-251 = experiment: Cytotoxicity against human U251 cells after 72 hrs […]; format: functional, cell-based; settings: U-251, 72 h; summary of the method: as §2
Mus musculus [21] = experiment: Toxicity in BALB/cA nu/nu mouse assessed as change in kidney gross anatomy at 1 to 4 mg/kg, po; format: organism-based; set-up: dose 1-4 mg/kg, route oral; settings: in vivo; summary of the method: as §4
SK-OV-3 [22] = experiment: Cytotoxicity against human SKOV3 cells after 72 hrs by […]; format: functional, cell-based; settings: SK-OV-3, 72 h; summary of the method: as §2
K562 [23] = experiment: Resistant factor, ratio of IC50 for multidrug-resistant human K562/A02 cells to IC50 for human K562 cells; format: functional; summary of the method: as §5
MDR = experiment: Cytotoxicity against multidrug-resistant human KB/VCR cells by SRB assay in presence of MDR reversing agent verapamil; format: functional, cell-based
Summary of the method: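 KB/VCR cells exposed to test agents together with the MDR reversal agent verapamil. Growth inhibition was read by SRB assay after 72 h treatment; each point is the mean of three independent experiments.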

Mus musculus [24] = experiment: Toxicity in BALB/cA nu/nu mouse assessed as change in liver gross anatomy at 1 to 4 mg/kg, po; format: organism-based; set-up: dose 1-4 mg/kg, route oral; settings: in vivo; summary of the method: as §4
A549 = experiment: Cytotoxicity against human A549 cells after 72 hrs by SRB assay; settings: A549, 72 h
HCT-15 = experiment: Cytotoxicity against human HCT15 cells after 72 hrs […]; format: functional, cell-based; settings: HCT-15, 72 h; summary of the method: as §2
DU-145 = experiment: Cytotoxicity against human DU145 cells after 72 hrs by […]; format: functional, cell-based; settings: DU-145, 72 h; summary of the method: as §2
SK-OV-3 [25] = experiment: Cytotoxicity against human SKOV3 cells by SRB assay; format: functional, cell-based; summary of the method: as §3
MOLT-4 = experiment: Cytotoxicity against human MOLT4 cells after 72 hrs by MTT assay; format: functional, cell-based; settings: MOLT-4, 72 h; summary of the method: as §2
[26] = Cytotoxicity against human HO8910 cells after 72 hrs by […]; format: functional, cell-based; settings: HO-8910, 72 h; summary of the method: as §2
PC-3 [27] = experiment: Antitumor activity against human PC3 cells xenografted in BALB/cA nu/nu mouse assessed as tumor growth inhibition at 2 mg/kg, po measured on day 21 postinfection; format: functional, organism-based; set-up: dose 2 mg/kg; summary of the method: as §1
PC-3 [28] = experiment: Cytotoxicity against human PC3 cells by SRB assay; format: functional, cell-based; summary of the method: as §3
Mus musculus [29] = experiment: Systemic toxicity in BALB/cA nu/nu mouse at 1 to 4 mg/kg, po; format: organism-based; set-up: dose 1-4 mg/kg, route oral; settings: in vivo; summary of the method: as §4
MDA-MB-468 [30] = experiment: Antitumor activity against human MDA-MB-468 cells xenografted in BALB/cA nu/nu mouse assessed as tumor growth inhibition at 1 to 4 mg/kg, po; format: functional, organism-based; summary of the method: as §1
KB [31] = experiment: Resistant factor, ratio of IC50 for multidrug-resistant human KB/VCR cells to IC50 for human KB cells; format: functional; summary of the method: as §5
[32] = Cytotoxicity against human SW1116 cells after 72 hrs by […]; format: functional, cell-based; settings: SW 1116, 72 h; summary of the method: as §2

Structure (SMILES): CC(C)[C@]12O[C@H]1[C@@H]1O[C@]13[C@]1(O[C@H]1C[C@H]1C4=C(CC[C@@]13C)C(=O)OC4)[C@]21CO1
- Activity (PC-3 [1]): Active
- IC50 [2]: 0.293 µM
- IC50 (SGC-7901 [3]): 0.175 µM
- IC50 (K562 [4]): 0.421 µM
- IC50 (MDA-MB-468 [5]): 0.18 µM
- IC50 (KB [6]): 0.615 µM
- IC50 [7]: 0.91 µM
- IC50 (HCT-116): 0.219 µM
- IC50 (SMMC-7721 [8]): 0.35 µM
- Activity (SK-OV-3 [9]): 87.5%
- IC50 (Bel-7402): 0.332 µM
- IC50 [10]: 0.386 µM
- IC50 (HeLa): 0.507 µM
- T/C (SK-OV-3 [11]): 50.2%
- Activity (SMMC-7721 [12]): inactive
- Activity (Mus musculus [13]): Non-toxic
- Activity (SK-OV-3 [14]): 97.4%
- Activity (Mus musculus [15]): Non-toxic
- IC50 [16]: 0.74 µM
- IC50 (MCF7 [17]): 0.36 µM
- IC50 (MDA-MB-231): 0.28 µM
- Ratio IC50 (MCF7 [18]): 2.53
- Activity (SGC-7901 [19]): 75%
- IC50 (PC-3 [20]): 0.637 µM
- IC50 (MKN-28): 2.54 µM
- IC50 (U-251): 0.657 µM
- Activity (Mus musculus [21]): Non-toxic
- IC50 (SK-OV-3 [22]): 0.27 µM
- Ratio IC50 (K562 [23]): 1.76
- Activity (MDR): Active
- Activity (Mus musculus [24]): Non-toxic
- IC50 (A549): 0.702 µM
- IC50 (HCT-15): 0.648 µM
- IC50 (DU-145): 0.256 µM
- IC50 (SK-OV-3 [25]): 0.1 µM
- IC50 (MOLT-4): 0.251 µM
- IC50 [26]: 0.538 µM
- Activity (PC-3 [27]): Active
- IC50 (PC-3 [28]): 0.27 µM
- Activity (Mus musculus [29]): Non-toxic
- Activity (MDA-MB-468 [30]): inactive
- Ratio IC50 (KB [31]): 0.77
- IC50 [32]: 0.907 µM

Structure (SMILES): CC(C)[C@]12O[C@H]1[C@@H]1O[C@]13[C@]1(O[C@H]1C=C1C4=C(CC[C@@]13C)C(=O)OC4)[C@]21CO1
- IC50 (MDA-MB-468 [5]): 1.14 µM
- IC50 (SK-OV-3 [25]): 0.57 µM
- IC50 (PC-3 [28]): 1.8 µM

Structure (SMILES): CC[C@]1(O)C[C@H]2CN(CCc3c([nH]c4ccccc34)[C@@](C(=O)OC)(c3cc4c(cc3OC)N(C=O)[C@H]3[C@@](O)(C(=O)OC)[C@H](OC(C)=O)[C@]5(CC)C=CCN6CC[C@]43[C@@H]65)C2)C1
- Activity (MDR): Active

Structure (SMILES): CC(C)[C@]1(O)[C@H](Cl)[C@@H]2O[C@]23[C@]2(O[C@H]2C[C@H]2C4=C(CC[C@@]23C)C(=O)OC4)[C@]12CO2
- IC50 (MDA-MB-468 [5]): 0.21 µM
- IC50 (SK-OV-3 [25]): 0.14 µM
- IC50 (PC-3 [28]): 0.47 µM

Structure (SMILES): CC(C)[C@]12O[C@H]1[C@@H]1O[C@]13[C@]1(O[C@H]1C[C@H]1C4=C(CC[C@@]13C)C(=O)OC4)[C@]2(O)CO
- IC50 (MDA-MB-468 [5]): > 100 µM
- IC50 (SK-OV-3 [25]): > 100 µM
- IC50 (PC-3 [28]): > 100 µM
